Source: ChEMBL document CHEMBL1773023, “Potent and selective phosphopeptide mimetic prodrugs targeted to the Src homology 2 (SH2) domain of signal transducer and activator of transcription 3” (J Med Chem, 2011)
Blank lines part the entries; values can stand above or below the compound they belong to. Active and inactive are the calls of the source. The rule behind the calls is not given here.

How the values were obtained:
[1] = target: T1, Signal transducer and activator of transcription 3 (Homo sapiens, UniProt P40763); assay: Binding affinity to SH2 domain of Stat3 by fluorescence polarization assay
Outline: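 Recombinant Stat3, expressed and purified, tested against phosphopeptides and peptidomimetics in a fluorescence polarization competition assay. Affinity is reported as an inhibition constant (K_I).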

[2] = target: T1, Signal transducer and activator of transcription 3; assay: Inhibition of SH2 domain of Stat3 constitutive phosphorylation at Tyr705 in human MDA-MB-468 cells after 2 hrs by Western blotting; assay type: cell-based
Outline: (§1)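 MDA-MB-468 cells (4×10^5/well, DMEM 10% FCS, overnight) given prodrug from freshly made 10 mM DMSO stock for 2 h. Lysates in Hepes pH 7.4 Triton buffer with phosphatase/protease inhibitors; 12 μg protein on 8% SDS-PAGE, PVDF, probed for pStat3 Y705 by ECL, then stripped and reprobed for total Stat3.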

[3] = target: T1, Signal transducer and activator of transcription 3; assay: Inhibition of SH2 domain of Stat3 constitutive phosphorylation at Tyr705 in human MDA-MB-468 cells at 5 uM after 30 mins by Western blotting; assay type: cell-based
Outline: (§2)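 MDA-MB-468 cells given a single 5 μM prodrug dose and harvested at set times; pTyr705 and total Stat3 by Western blot of 12 μg lysate protein on 8% SDS-PAGE.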

[4] = target: T1, Signal transducer and activator of transcription 3; assay: Inhibition of SH2 domain of Stat3 constitutive phosphorylation at Tyr705 in human MDA-MB-468 cells at 0.5 uM after 2 hrs by Western blotting; assay type: cell-based; outline: as §1
[5] = target: T1, Signal transducer and activator of transcription 3; assay: Inhibition of SH2 domain of Stat3 constitutive phosphorylation at Tyr705 in human MDA-MB-468 cells at 5 uM after 4 hrs by Western blotting; assay type: cell-based; outline: as §2
[6] = target: T1, Signal transducer and activator of transcription 3; assay: Inhibition of SH2 domain of Stat3 constitutive phosphorylation at Tyr705 in human MDA-MB-468 cells at 5 uM after 8 hrs by Western blotting; assay type: cell-based; outline: as §2
[7] = target: T1, Signal transducer and activator of transcription 3; assay: Inhibition of SH2 domain of Stat3 constitutive phosphorylation at Tyr705 in human MDA-MB-468 cells at 5 uM after 16 hrs by Western blotting; assay type: cell-based; outline: as §2
[8] = target: T1, Signal transducer and activator of transcription 3; assay: Inhibition of EGF-induced SH2 domain of Stat3 phosphorylation at Tyr705 in human MDA-MB-468 cells at 5 uM treated 1.5 hrs before EGF challenge measured after 30 mins by Western blotting; assay type: cell-based
Outline: (§3)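 MDA-MB-468 cells pretreated 1.5 h with prodrug (5 μM), then EGF 100 ng/mL for 30 min; lysates split onto three PVDF blots probed for phospho/total Stat3, pSer473/total Akt, and phospho/total Stat5.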

[9] = target: T2, Signal transducer and activator of transcription 5A (Homo sapiens) (UniProt P42229); assay: Inhibition of EGF-induced SH2 domain of Stat5 phosphorylation at Tyr694 in human MDA-MB-468 cells at 5 uM treated 1.5 hrs before EGF challenge measured after 30 mins by Western blotting; assay type: cell-based; outline: as §3
T2 sequence (whole entry): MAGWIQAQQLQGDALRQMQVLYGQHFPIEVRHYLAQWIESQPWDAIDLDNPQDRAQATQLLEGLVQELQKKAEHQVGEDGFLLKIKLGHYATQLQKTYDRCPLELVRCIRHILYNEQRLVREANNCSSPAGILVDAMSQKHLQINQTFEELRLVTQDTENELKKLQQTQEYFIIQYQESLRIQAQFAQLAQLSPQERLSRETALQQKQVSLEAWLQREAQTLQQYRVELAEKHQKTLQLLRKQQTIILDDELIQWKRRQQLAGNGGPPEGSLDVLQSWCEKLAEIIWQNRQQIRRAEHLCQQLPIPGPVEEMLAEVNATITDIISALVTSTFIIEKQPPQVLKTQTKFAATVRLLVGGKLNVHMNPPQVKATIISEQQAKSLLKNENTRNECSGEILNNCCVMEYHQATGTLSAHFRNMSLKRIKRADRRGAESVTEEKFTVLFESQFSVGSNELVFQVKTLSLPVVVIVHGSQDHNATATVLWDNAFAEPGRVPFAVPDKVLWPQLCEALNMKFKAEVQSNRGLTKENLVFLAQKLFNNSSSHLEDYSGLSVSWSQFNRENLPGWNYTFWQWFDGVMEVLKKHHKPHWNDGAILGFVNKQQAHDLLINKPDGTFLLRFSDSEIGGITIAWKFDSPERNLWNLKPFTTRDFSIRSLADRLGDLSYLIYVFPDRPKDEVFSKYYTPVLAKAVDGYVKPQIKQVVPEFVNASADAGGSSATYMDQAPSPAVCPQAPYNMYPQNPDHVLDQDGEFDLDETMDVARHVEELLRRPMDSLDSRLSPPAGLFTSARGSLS

[10] = target: RAC-alpha serine/threonine-protein kinase (Homo sapiens) (UniProt P31749); assay: Inhibition of EGF-induced Akt phosphorylation at Ser473 in human MDA-MB-468 cells at 5 uM treated 1.5 hrs before EGF challenge measured after 30 mins by Western blotting; assay type: cell-based; outline: as §3
[11] = target: T3, Signal transducer and activator of transcription 1-alpha/beta (Homo sapiens) (UniProt P42224); assay: Inhibition of IFN-gamma-induced Stat1 phosphorylation at Tyr701 in human MDA-MB-468 cells treated 1.5 hrs before IFN-gamma challenge measured after 30 mins by Western blotting; assay type: cell-based
T3 sequence (whole entry): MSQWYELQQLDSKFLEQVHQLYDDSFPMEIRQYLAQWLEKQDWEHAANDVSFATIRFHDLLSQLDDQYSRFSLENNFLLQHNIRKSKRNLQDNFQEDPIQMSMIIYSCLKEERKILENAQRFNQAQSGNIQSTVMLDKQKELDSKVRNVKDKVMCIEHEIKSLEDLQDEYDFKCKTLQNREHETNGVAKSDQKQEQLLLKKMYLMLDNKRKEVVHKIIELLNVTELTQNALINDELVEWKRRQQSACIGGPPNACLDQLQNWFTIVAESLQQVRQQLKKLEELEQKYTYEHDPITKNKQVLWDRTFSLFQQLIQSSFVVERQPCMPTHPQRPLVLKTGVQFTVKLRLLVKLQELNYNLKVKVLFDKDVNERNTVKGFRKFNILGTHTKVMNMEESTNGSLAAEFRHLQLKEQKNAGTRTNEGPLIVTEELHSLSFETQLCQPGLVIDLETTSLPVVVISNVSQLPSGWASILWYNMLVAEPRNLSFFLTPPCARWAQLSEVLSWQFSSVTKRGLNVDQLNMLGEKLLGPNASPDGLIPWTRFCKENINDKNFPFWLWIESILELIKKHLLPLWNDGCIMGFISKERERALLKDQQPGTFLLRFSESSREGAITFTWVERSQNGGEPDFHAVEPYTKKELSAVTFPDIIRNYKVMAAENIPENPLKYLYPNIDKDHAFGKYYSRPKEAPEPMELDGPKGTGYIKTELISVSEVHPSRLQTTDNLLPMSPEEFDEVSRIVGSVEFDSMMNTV
Outline: (§4)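 MDA-MB-468 cells exposed to rising prodrug concentrations for 1.5 h, then interferon γ 25 ng/mL for 30 min; Western blot for pTyr701 and total Stat1.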

[12] = target: T3, Signal transducer and activator of transcription 1-alpha/beta (Homo sapiens); assay: Inhibition of IFN-gamma-induced Stat1 phosphorylation at Tyr701 in human MDA-MB-468 cells at 5 uM treated 1.5 hrs before IFN-gamma challenge measured after 30 mins by Western blotting; assay type: cell-based; outline: as §4
[13] = test system: MDA-MB-468; assay: Selectivity ratio of inhibition of IFNgamma-induced Stat1 phosphorylation at Tyr701 to inhibition of EGF-induced SH2 domain of Stat3 phosphorylation at Tyr705 in human MDA-MB-468 cells; assay type: cell-based
[14] = Cytotoxicity against human NCI-H528 cells assessed as cell growth inhibition at 5 to 10 uM after 72 hrs by MTT assay; assay type: functional
Outline: (§5)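 Cell lines with constitutive Stat3 phosphorylation (melanoma, NSCLC) exposed to prodrug at 5–10 μM. Percent growth inhibition recorded.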

[15] = test system: MeWo; assay: Cytotoxicity against human MeWo cells assessed as cell growth inhibition at 5 to 10 uM after 72 hrs by MTT assay; assay type: functional; outline: as §5
[16] = test system: A-375; assay: Cytotoxicity against human A375 cells assessed as cell growth inhibition at 5 to 10 uM after 72 hrs by MTT assay; assay type: functional; outline: as §5
[17] = Cytotoxicity against human H1299 cells assessed as cell growth inhibition at 5 to 10 uM after 72 hrs by MTT assay; assay type: functional, NCI-H1299; outline: as §5
[18] = Cytotoxicity against human NCI-H1819 cells assessed as cell growth inhibition at 5 to 10 uM after 72 hrs by MTT assay; assay type: functional; outline: as §5
[19] = test system: A549; assay: Cytotoxicity against human A549 cells assessed as cell growth inhibition at 5 to 10 uM after 72 hrs by MTT assay; assay type: functional; outline: as §5
[20] = test system: NCI-H520; assay: Cytotoxicity against human NCI-H520 cells assessed as cell growth inhibition at 5 to 10 uM after 72 hrs by MTT assay; assay type: functional; outline: as §5
[21] = target: Focal adhesion kinase 1 (Homo sapiens) (UniProt Q05397); assay: Inhibition of constitutive FAK phosphorylation at Tyr861 in human MDA-MB-468 cells at 5 uM measured after 2 hrs by Western blotting
Sequence of Focal adhesion kinase 1 (Homo sapiens) (Q05397 2-1052 limits assumed): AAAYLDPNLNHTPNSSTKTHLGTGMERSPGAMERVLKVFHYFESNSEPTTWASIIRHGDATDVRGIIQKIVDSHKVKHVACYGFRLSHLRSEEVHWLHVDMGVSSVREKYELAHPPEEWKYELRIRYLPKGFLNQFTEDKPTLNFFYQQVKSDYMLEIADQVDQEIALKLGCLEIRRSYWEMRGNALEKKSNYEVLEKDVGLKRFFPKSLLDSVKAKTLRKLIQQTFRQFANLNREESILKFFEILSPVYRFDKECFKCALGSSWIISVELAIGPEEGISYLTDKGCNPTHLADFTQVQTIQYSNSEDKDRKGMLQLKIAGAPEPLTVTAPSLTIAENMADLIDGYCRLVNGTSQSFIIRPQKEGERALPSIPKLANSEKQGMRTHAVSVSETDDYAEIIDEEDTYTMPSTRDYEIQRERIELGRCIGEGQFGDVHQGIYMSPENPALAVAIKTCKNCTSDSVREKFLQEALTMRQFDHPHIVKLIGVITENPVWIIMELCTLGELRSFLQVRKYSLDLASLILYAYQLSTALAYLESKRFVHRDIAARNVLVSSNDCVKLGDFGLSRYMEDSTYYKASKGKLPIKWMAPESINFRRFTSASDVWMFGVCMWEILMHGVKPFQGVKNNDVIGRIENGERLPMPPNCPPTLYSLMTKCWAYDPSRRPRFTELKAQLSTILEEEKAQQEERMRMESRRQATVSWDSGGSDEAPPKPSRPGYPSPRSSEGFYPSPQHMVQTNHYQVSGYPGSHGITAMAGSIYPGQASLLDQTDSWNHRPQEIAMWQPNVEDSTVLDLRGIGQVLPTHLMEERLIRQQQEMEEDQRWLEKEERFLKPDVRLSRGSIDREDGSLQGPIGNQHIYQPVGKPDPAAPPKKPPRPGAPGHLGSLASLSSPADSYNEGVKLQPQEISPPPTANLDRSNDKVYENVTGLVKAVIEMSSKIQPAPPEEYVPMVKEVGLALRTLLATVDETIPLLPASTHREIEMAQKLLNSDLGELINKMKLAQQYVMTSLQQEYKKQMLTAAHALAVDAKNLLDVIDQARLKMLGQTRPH

T1 sequence (P40763 whole entry, the tested form may be a part): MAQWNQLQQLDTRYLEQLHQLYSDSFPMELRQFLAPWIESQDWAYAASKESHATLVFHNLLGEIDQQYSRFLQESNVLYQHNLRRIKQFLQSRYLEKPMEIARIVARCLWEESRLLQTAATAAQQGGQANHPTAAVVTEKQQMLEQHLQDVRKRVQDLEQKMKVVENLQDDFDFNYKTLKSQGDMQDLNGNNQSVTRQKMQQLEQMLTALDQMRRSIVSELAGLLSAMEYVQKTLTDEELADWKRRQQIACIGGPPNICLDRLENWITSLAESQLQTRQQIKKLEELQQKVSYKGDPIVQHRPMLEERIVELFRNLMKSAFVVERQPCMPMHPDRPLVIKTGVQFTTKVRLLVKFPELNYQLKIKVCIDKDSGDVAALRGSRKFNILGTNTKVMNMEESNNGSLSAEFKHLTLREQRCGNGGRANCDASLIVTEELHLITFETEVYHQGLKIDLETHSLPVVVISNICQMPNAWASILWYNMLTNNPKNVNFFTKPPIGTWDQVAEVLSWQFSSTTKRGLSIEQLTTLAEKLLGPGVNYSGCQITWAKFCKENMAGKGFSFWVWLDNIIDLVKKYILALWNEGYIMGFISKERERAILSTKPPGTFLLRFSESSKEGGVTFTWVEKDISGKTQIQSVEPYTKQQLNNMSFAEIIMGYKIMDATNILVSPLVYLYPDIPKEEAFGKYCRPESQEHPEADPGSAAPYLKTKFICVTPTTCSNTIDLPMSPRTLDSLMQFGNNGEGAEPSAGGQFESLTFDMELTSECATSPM
Sequence of RAC-alpha serine/threonine-protein kinase (Homo sapiens) (P31749 whole entry): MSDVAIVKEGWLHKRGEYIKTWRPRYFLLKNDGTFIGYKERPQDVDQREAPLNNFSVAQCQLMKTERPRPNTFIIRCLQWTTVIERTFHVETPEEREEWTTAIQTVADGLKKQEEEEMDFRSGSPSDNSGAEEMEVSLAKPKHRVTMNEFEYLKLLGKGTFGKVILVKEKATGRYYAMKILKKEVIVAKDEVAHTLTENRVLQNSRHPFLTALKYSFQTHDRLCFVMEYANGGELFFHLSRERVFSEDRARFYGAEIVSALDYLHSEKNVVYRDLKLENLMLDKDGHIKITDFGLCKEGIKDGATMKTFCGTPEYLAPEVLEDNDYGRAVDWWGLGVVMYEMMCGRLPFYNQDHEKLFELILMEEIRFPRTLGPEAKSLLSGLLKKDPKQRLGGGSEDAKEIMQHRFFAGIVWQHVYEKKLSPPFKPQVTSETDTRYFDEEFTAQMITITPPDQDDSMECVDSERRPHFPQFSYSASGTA

Structure (SMILES): CCCC[C@H](NC(=O)/C=C(\C)c1ccc(OP(=O)(O)O)cc1)C(=O)N1C[C@H]2C[C@H]2[C@H]1C(=O)NCCNC(N)=O
Ki [1]: 46 nM

Structure (SMILES): C/C(=C\C(=O)N[C@@H](CC(C)C)C(=O)N1CCC[C@H]1C(=O)N[C@@H](CCC(N)=O)C(=O)NCc1ccccc1)c1ccc(OP(=O)(O)O)cc1
Ki [1]: 66 nM

Structure (SMILES): C/C(=C\C(=O)N[C@@H](CC(C)C)C(=O)N1CCC[C@H]1C(=O)NCCNC(N)=O)c1ccc(OP(=O)(O)O)cc1
Ki [1]: 94 nM

Structure (SMILES): C/C(=C\C(=O)N[C@@H](CC(C)C)C(=O)N1C[C@H]2C[C@H]2[C@H]1C(=O)NCCNC(N)=O)c1ccc(OP(=O)(O)O)cc1
Ki [1]: 39 nM

inhibition [2]: Dose-dependent effect
Structure (SMILES): CC(C)(C)C(=O)OCOP(=O)(OCOC(=O)C(C)(C)C)C(F)(F)c1ccc(/C=C/C(=O)N[C@H]2CCc3cccc4c3N(C2=O)[C@H](C(=O)N[C@@H](CCC(N)=O)C(=O)NCc2ccccc2)C4)cc1

Structure (SMILES): C/C(=C\C(=O)N[C@@H](CC(C)C)C(=O)N1CCC[C@H]1C(=O)N[C@H](C)CCC(N)=O)c1ccc(OP(=O)(O)O)cc1
Ki [1]: 144 nM

Structure (SMILES): CCCC[C@H](NC(=O)/C=C(\C)c1ccc(OP(=O)(O)O)cc1)C(=O)N1C[C@H]2C[C@H]2[C@H]1C(=O)N[C@@H](CCC(N)=O)C(=O)NCc1ccccc1
Ki [1]: 33 nM

Structure (SMILES): CCCC[C@H](NC(=O)/C=C(\C)c1ccc(OP(=O)(O)O)cc1)C(=O)N1C[C@H]2C[C@H]2[C@H]1C(=O)N[C@H](C)CCC(N)=O
Ki [1]: 66 nM

Structure (SMILES): C/C(=C\C(=O)N[C@@H](CC(C)C)C(=O)N1CCC[C@H]1C(=O)NCCOC(N)=O)c1ccc(OP(=O)(O)O)cc1
Ki [1]: 203 nM

inhibition [3]: Active
inhibition [4]: Active
inhibition [5]: Active
inhibition [6]: Active
inhibition [7]: inactive
inhibition [8]: Active
inhibition [9]: inactive
inhibition [10]: inactive
inhibition [11]: Dose-dependent effect
inhibition [12]: Active
inhibition [21]: inactive
Structure (SMILES): CCCC[C@H](NC(=O)/C=C(\C)c1ccc(C(F)(F)P(=O)(OCOC(=O)C(C)(C)C)OCOC(=O)C(C)(C)C)cc1)C(=O)N1C[C@H]2C[C@H]2[C@H]1C(=O)N[C@@H](CCC(N)=O)C(C)OCc1ccccc1 (some centres undefined)
Ratio [13]: 10
growth inhibition (GI) [14]: <20%
growth inhibition (GI) [15]: <20%
growth inhibition (GI) [16]: <20%
growth inhibition (GI) [17]: <20%
growth inhibition (GI) [18]: <20%
growth inhibition (GI) [19]: <20%
growth inhibition (GI) [20]: <20%

Structure (SMILES): C/C(=C\C(=O)N[C@@H](CC(C)C)C(=O)N1C[C@H]2C[C@H]2[C@H]1C(=O)N[C@H](C)CCC(N)=O)c1ccc(OP(=O)(O)O)cc1
Ki [1]: 83 nM
